One data set concerns Escherichia coli. Description: Effect on growth of Escherichia coli DH5[alpha] after 48 hrs by resazurin-dye based microdilution assay. It is filed as organism-based. Background: The colour change of resazurin is a common sign of viable cells or microbes.
The nature of data set [1]: Toxicity in NMRI mouse infected with Helicobacter pylori SS1 assessed as change in body weight at 0.1 to 1 mg/100g, po administered daily via gavage for 8 days starting from 1 week post-infection. It is filed as organism-based. The settings on record: in vivo.
Data set [2] can be described thus: Toxicity in NMRI mouse infected with Helicobacter pylori SS1 assessed as change in appetite at 0.1 to 1 mg/100g, po administered daily via gavage for 8 days starting from 1 week post-infection. Type of data set: organism-based. To be noted: in vivo.
The target of data set [3] is T1, Flavodoxin (Helicobacter pylori (strain ATCC 700392 / 26695) (Campylobacter pylori)) (UniProt O25776).
T1 sequence (whole entry): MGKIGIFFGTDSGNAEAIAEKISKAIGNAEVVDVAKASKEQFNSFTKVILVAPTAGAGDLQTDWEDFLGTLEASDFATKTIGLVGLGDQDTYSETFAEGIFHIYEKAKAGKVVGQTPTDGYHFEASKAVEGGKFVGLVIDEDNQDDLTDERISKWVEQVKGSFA
Description: Binding affinity to Helicobacter pylori flavodoxin by isothermal titration calorimetric method.

Data set [4] deals with T1, Flavodoxin (Helicobacter pylori (strain ATCC 700392 / 26695) (Campylobacter pylori)). Description: Binding affinity to Helicobacter pylori flavodoxin by thermal upshift assay.
Data set [5] has the same target. Description: Inhibition of flavodoxin in Helicobacter pylori SS1 assessed as reduction in bacterial growth measured after 48 hrs by resazurin staining-based microdilution method. Summed up: (§1)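 Broth microdilution in brain heart infusion with 4% FBS. Inoculum diluted to OD600 0.01. Two-fold dilutions from a DMSO stock cover 64–0.031 μg/mL, with DMSO ≤1% v/v. Incubated 48 h at 37 °C under microaerophilic conditions. MIC is the lowest concentration giving complete growth inhibition, read by resazurin colour change and confirmed by spotting on blood agar. Run twice in triplicate.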

Data set [6] in a line: Therapeutic index, ratio of MCC50 for human HeLa cells to MIC for inhibition of flavodoxin in Helicobacter pylori SS1 assessed as reduction in bacterial growth. It is filed as toxicity. To be noted: HeLa cells versus Helicobacter pylori SS1, read-out: TI. Summed up: (§2)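 TI is MCC50/MIC. For MCC50, HeLa cells (30 000/well, DMEM with 10% FBS) were exposed to compound at 25–1000 μM final. Viability by XTT at 450/650 nm; MCC50 is the concentration giving 50% lysis from viability curves. Run twice in triplicate.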

Data set [7] relates to Helicobacter pylori. Description: Antibacterial activity against Helicobacter pylori SS1 infected in NMRI mouse assessed as reduction in gastric colonization at 0.1 to 1 mg/100g, po administered daily via gavage for 8 days starting from 1 week post-infection and measured 8 days post-last dose. Type of data set: functional, organism-based. Summed up:
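From day 8, compound given daily by oral gavage for 8 days in 100 μL of 5–10% DMSO/95–90% olive oil. Sacrificed day 24; stomach homogenate CFU/g counted after 5 days microaerophilic culture at 37 °C. Infected vehicle-treated controls; Mann-Whitney U and unpaired t tests, p ≤ 0.05.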

Data set [8] is described as follows: Therapeutic index, ratio of MCC50 for human HeLa cells to MIC for inhibition of flavodoxin in Helicobacter pylori ATCC 700392 26695 assessed as reduction in bacterial growth. It is filed as toxicity. To be noted: HeLa cells versus Helicobacter pylori ATCC 700392 26695, read-out: TI. Summed up:
as §2

Data set [9] deals with T1, Flavodoxin (Helicobacter pylori (strain ATCC 700392 / 26695) (Campylobacter pylori)). The experiment in a line: Inhibition of flavodoxin in Helicobacter pylori ATCC 700392 26695 assessed as reduction in bacterial growth measured after 48 hrs by resazurin staining-based microdilution method. The settings on record: Helicobacter pylori 26695. Summed up: as §1
Data set [10] in a line: Cytotoxicity against human HeLa cells assessed as reduction in cell viability by XTT assay. It is filed as cell-based. The settings on record: read-out: MCC50. Summed up: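 HeLa cells grown in DMEM with 10% FBS, penicillin and streptomycin at 37 °C, 5% CO2; 30 000 cells/well. XTT viability read at 450 and 650 nm. MCC50 (50% lysis) came from viability-versus-concentration curves. Two experiments, each in triplicate.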
A general note: Tetrazolium assays rely on reduction of a dye to a coloured formazan, in cell work by metabolically active cells.

Another data set has as its system Staphylococcus aureus. Description: Effect on growth of Staphylococcus aureus ATCC 1228 after 48 hrs by resazurin-dye based microdilution assay. It is filed as organism-based.
A short description of data set [11]: Therapeutic index, ratio of MCC50 for human HeLa cells to MIC for inhibition of flavodoxin in Mnz-resistant Helicobacter pylori NCTC 11637 ATCC 43504 assessed as reduction in bacterial growth. It is filed as toxicity. The settings on record: read-out: TI. Summed up: as §2
Data set [12] addresses T1, Flavodoxin (Helicobacter pylori (strain ATCC 700392 / 26695) (Campylobacter pylori)). Description: Inhibition of flavodoxin in Mnz-resistant Helicobacter pylori NCTC 11637 ATCC 43504 assessed as reduction in bacterial growth measured after 48 hrs by resazurin staining-based microdilution method. The settings on record: Helicobacter pylori NCTC 11637 = CCUG 17874 = ATCC 43504. Summed up:
as §1

Data set [13] can be described thus: Toxicity in NMRI mouse assessed as change in body weight at 0.1 to 1 mg/100g, po administered daily via gavage for 8 days. Type of data set: organism-based. The settings on record: in vivo, 192 h.
Data set [14] in a line: Toxicity in specific-pathogen-free C57BL/6J mouse assessed as histopathological changes in liver at 10 to 40 mg/100g, po administered daily via gavage for 8 days hematoxylin-eosin staining based assay. Type of data set: organism-based. To be noted: in vivo, 192 h. Summed up:
(§3)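 Controls received olive oil with 5% DMSO. Blood by cardiac puncture was analysed for biochemistry on an automatic analyser. Heart, stomach, liver, lung and kidney sections were H&E-stained for histopathology.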

Data set [15] is described as follows: Toxicity in specific-pathogen-free C57BL/6J mouse assessed as histopathological changes in kidney at 10 to 40 mg/100g, po administered daily via gavage for 8 days hematoxylin-eosin staining based assay. Type of data set: organism-based. To be noted: in vivo, 192 h. Summed up: as §3
Data set [16] in a line: Toxicity in specific-pathogen-free C57BL/6J mouse assessed as change in biochemical parameters at 10 to 40 mg/100g, po administered daily via gavage for 8 days. The settings on record: in vivo, 192 h. It is filed as organism-based. Summed up:
as §3

The nature of data set [17]: Toxicity in specific-pathogen-free C57BL/6J mouse assessed as weight loss at 40 mg/100g, po administered daily via gavage for 8 days. It is filed as organism-based. The settings on record: in vivo, 192 h.
Data set [18] is described as follows: Toxicity in NMRI mouse infected with Helicobacter pylori SS1 assessed as change in appetite at 0.1 to 10 mg/100g, po administered daily via gavage for 8 days starting from 1 week post-infection. It is filed as organism-based. The settings on record: in vivo.
Data set [19] can be described thus: Toxicity in specific-pathogen-free C57BL/6J mouse assessed as histopathological changes in stomach by measuring hyperplasia at 20 to 40 mg/100g, […] hematoxylin-eosin staining based assay. Type of data set: organism-based. The settings on record: in vivo, po, 192 h.
Data set [20] is described as follows: Toxicity in specific-pathogen-free C57BL/6J mouse assessed as hair loss at 40 mg/100g, po administered daily via gavage for 8 days. Type of data set: organism-based. The settings on record: in vivo, 192 h.
Data set [21] can be described thus: Toxicity in specific-pathogen-free C57BL/6J mouse assessed as histopathological changes in heart at 10 to 40 mg/100g, po administered daily via gavage for 8 days hematoxylin-eosin staining based assay. The settings on record: in vivo, 192 h. Type of data set: organism-based. Summed up:
as §3

Data set [22] can be described thus: Toxicity in specific-pathogen-free C57BL/6J mouse assessed as histopathological changes in stomach by measuring inflammation at 20 to 40 mg/100g, po […] hematoxylin-eosin staining based assay. Type of data set: organism-based. To be noted: in vivo, 192 h.
The test system of data set [23] is Helicobacter pylori. The experiment in a line: Antibacterial activity against Helicobacter pylori SS1 infected in NMRI mouse assessed as reduction in gastric colonization at 1 mg/100g, po administered daily via gavage for 8 days starting from 1 week post-infection and measured 8 days post-last dose. Type of data set: functional, organism-based. Summed up:
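Female 6-week-old SPF NMRI mice, 7 per condition, infected orogastrically on days 1 and 3 with 100 μL Hp SS1 (5 × 10^8 CFU/mL). From day 8, compound given daily by oral gavage for 8 days in 100 μL of 5–10% DMSO/95–90% olive oil. Sacrificed day 24; stomach homogenate CFU/g counted after 5 days microaerophilic culture at 37 °C. Infected vehicle-treated controls; Mann-Whitney U and unpaired t tests, p ≤ 0.05.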

Data set [24] is described as follows: Toxicity in NMRI mouse infected with Helicobacter pylori SS1 assessed as change in body weight at 0.1 to 10 mg/100g, po administered daily via gavage for 8 days starting from 1 week post-infection. Type of data set: organism-based. The settings on record: in vivo.
Data set [25] can be described thus: Toxicity in specific-pathogen-free C57BL/6J mouse assessed as histopathological changes in stomach by measuring necrosis of epithelium at 20 to 40 mg/100g, po […] hematoxylin-eosin staining based assay. Type of data set: organism-based. To be noted: in vivo, 192 h.
A short description of data set [26]: Toxicity in NMRI mouse assessed as change in body weight at 0.1 to 10 mg/100g, po administered daily via gavage for 8 days. It is filed as organism-based. The settings on record: in vivo, 192 h.
Data set [27] in a line: Toxicity in specific-pathogen-free C57BL/6J mouse assessed as histopathological changes in lung at 10 to 40 mg/100g, po administered daily via gavage for 8 days hematoxylin-eosin staining based assay. Type of data set: organism-based. The settings on record: in vivo, 192 h. Summed up:
as §3

≈ marks a conversion by molar mass, not a printed value. Calls of active or inactive are those of the source. The calls are words filed in the database; no cut-off is given here. Where only a bound is given, the exact number is not on record here.

As for `O=[N+]([O-])/C=C/c1cc(C(F)(F)F)cc(C(F)(F)F)c1`, the Activity entry (in the data set on Escherichia coli; in data set [1]; in data set [2]; with Staphylococcus aureus; in data set [13]) was “Non-Toxic” each time. Also, the outcome in data set [3] and in [4] was Active. Further, the MIC was determined as 1.8 µM (≈ 0.513 µg/mL) in data set [5], 1.8 µM (≈ 0.513 µg/mL) in data set [9] and 3.5 µM (≈ 0.998 µg/mL) in data set [12]. Moreover, the selectivity ratio in data set [6] stood at 8.3; in [8], 8.3; in data set [11], 4.3. In the data set with Helicobacter pylori [7], the outcome was inactive. For the same compound, in data set [10], the CC50 amounted to 15 µM.

Take `O=[N+]([O-])/C=C/c1c(F)cc(Cl)cc1F`: the Activity result in data set [14] is “Non-Toxic”; with Escherichia coli it was “Non-Toxic”; in data set [15], “Non-Toxic”; in data set [16] it was “Non-Toxic”; in data set [17], more than 20%; in data set [18] it was “Non-Toxic”. The Activity entry in the data set with Staphylococcus aureus is reported as “Non-Toxic”; in data set [19], “Toxic”; in data set [20], “Toxic”; in data set [21], “Non-Toxic”; in [22] it was “Toxic”; in [24], “Non-Toxic”. The Activity entry is given as “Toxic” in [25], “Non-Toxic” in data set [26] and “Non-Toxic” in data set [27]. Also, the outcome (in [3]; in data set [4]; in the data set on Helicobacter pylori [23]) was Active. Moreover, the MIC in [5], in data set [9] and in data set [12] was 2.3 µM (≈ 0.505 µg/mL) throughout. The selectivity ratio in data set [6], in data set [8] and in data set [11] was 16 each time. Besides, the CC50 in data set [10] is 36 µM.

The record behind these values is ChEMBL document CHEMBL4364284, “Design, Synthesis, and Efficacy Testing of Nitroethylene- and 7-Nitrobenzoxadiazol-Based Flavodoxin Inhibitors against Helicobacter pylori Drug-Resistant Clinical Strains and in Helicobacter pylori-Infected Mice” (J Med Chem, 2019).
